Data taken from ChEMBL document CHEMBL1153148, “Addressing species specific metabolism and solubility issues in a quinoline series of oral PDE4 inhibitors” (Bioorg Med Chem Lett, 2010).
pIC50: −log10 of the molar value. In brackets after ≈: the same amount, converted by molar mass.

Key:
[1] = Half life in cynomolgus monkey; type: ADME, organism-based, Macaca fascicularis; settings: in vivo
Method in brief: (§1)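 Cynomolgus monkey pharmacokinetics after oral dosing as a solution in 10% DMSO, 15% PEG400, 75% water; a second arm used suspension dosing of particle-size-reduced material in 1% methyl cellulose. Values are means of three experiments.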

[2] = test system: Blood; test: Inhibition of LPS-induced TNFalpha production in human whole blood; type: functional, tissue-based
[3] = Selectivity for PDE4B over PDE6
[4] = biological target: 3',5'-cyclic-AMP phosphodiesterase 4B (Homo sapiens, UniProt Q07343); test: Inhibition of PDE4B catalytic domain by scintillation proximity assay
Method in brief: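 PDE4B catalytic activity inhibition measured by scintillation proximity assay; pIC50 reported as mean of two determinations.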

[5] = Clearance in cynomolgus monkey plasma; type: ADME, organism-based, Macaca fascicularis; method in brief: as §1
[6] = Selectivity for PDE4B over PDE5
[7] = Oral bioavailability in cynomolgus monkey; type: ADME, organism-based, Macaca fascicularis; settings: in vivo; method in brief: as §1
[8] = Oral bioavailability in rat; type: ADME, organism-based; settings: in vivo
[9] = Selectivity for PDE4B over PDE7
[10] = Aqueous solubility of the compound; type: physicochemical
[11] = Selectivity for PDE4B over PDE2
[12] = Selectivity for PDE4B over PDE3
[13] = Selectivity for PDE4B over PDE1

3',5'-cyclic-AMP phosphodiesterase 4B, sequence (Q07343 whole entry, the tested form may be a part): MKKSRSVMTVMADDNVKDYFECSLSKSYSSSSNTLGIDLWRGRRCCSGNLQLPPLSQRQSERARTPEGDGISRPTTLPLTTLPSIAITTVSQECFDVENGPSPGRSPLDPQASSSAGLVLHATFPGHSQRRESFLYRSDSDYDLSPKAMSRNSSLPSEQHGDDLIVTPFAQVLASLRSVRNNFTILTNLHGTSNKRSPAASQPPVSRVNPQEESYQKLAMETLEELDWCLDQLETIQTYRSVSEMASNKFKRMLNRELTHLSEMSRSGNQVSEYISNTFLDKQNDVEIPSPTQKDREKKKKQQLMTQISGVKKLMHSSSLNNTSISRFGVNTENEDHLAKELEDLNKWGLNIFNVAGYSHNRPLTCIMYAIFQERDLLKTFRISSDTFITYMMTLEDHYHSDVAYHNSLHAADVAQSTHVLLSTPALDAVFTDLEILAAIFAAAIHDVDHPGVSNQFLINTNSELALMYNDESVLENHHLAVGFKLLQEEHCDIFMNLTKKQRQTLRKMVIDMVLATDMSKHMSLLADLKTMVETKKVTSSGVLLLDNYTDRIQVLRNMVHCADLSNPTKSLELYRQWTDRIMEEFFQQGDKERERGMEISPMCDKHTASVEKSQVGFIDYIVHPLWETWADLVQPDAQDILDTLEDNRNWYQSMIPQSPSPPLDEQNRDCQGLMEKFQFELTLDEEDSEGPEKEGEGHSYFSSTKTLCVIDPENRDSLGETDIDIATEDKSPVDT

Row | Structure (SMILES) | half-life [1] | pIC50 [2] | Selectivity ratio [3] | pIC50 [4] | clearance [5] | Selectivity ratio [6] | bioavailability [7] | bioavailability [8] | Selectivity ratio [9] | solubility [10] | Selectivity ratio [11] | Selectivity ratio [12] | Selectivity ratio [13]
1 | Cc1cc(S(C)(=O)=O)cc2c1NNC(C(N)=O)=C2Nc1cccc(C#N)c1 | 7.2 h | 8.60 | > 100 | > 9.00 | 1.6 mL/min/kg | > 100 | 64% | 17% | > 100 | 1 µg/mL (≈ 2.61 µM) | > 100 | > 100 | > 100
2 | Cc1cc(S(C)(=O)=O)cc2c1NNC(C(N)=O)=C2Nc1cncc(F)c1 |  | 8.30 |  | > 9.30 |  |  |  | 34% |  | 37 µg/mL (≈ 98 µM) |  |  | 
3 | CCn1nccc1NC1=C(C(N)=O)NNc2c(C)cc(S(=O)(=O)CC)cc21 |  | 8.00 |  | 9.50 |  |  |  | 41% |  |  |  |  | 
4 | CS(=O)(=O)c1cc(F)c2c(c1)C(Nc1cncc(F)c1)=C(C(N)=O)NN2 |  | 6.80 |  | 9.20 |  |  |  |  |  |  |  |  | 
5 | CS(=O)(=O)c1ccc2c(c1)C(Nc1cncc(Cl)c1)=C(C(N)=O)NN2 |  | 7.50 |  | 9.10 |  |  |  | 66% |  | 7 µg/mL (≈ 18.4 µM) |  |  | 
6 | CC(C)(C)S(=O)(=O)c1ccc2c(c1)C(Nc1cncc(F)c1)=C(C(N)=O)NN2 |  | 7.90 |  | 9.30 |  |  |  | 57% |  | 1 µg/mL (≈ 2.47 µM) |  |  | 
7 | Cc1cc(S(C)(=O)=O)cc2c(Nc3cccc(C#N)c3)c(C(N)=O)cnc12 | 0.8 h | 7.90 |  |  | 82 mL/min/kg |  | 33% |  |  | 1 µg/mL (≈ 2.63 µM) |  |  | 
8 | Cc1cc(S(C)(=O)=O)cc2c1NNC(C(N)=O)=C2Nc1cncc(Cl)c1 |  | 8.80 |  | 10.10 |  |  |  | 50% |  | 12 µg/mL (≈ 30.5 µM) |  |  | 
9 | Cc1cc(S(C)(=O)=O)cc2c(Nc3cccc(C#N)c3)c(C(N)=O)c(=O)[nH]c12 | 4.2 h | 7.60 |  | 9.00 | 5.9 mL/min/kg |  | 52% |  |  |  |  |  | 
